Test results taken from ChEMBL document CHEMBL3259775, “Towards the development of 5-HT₇ ligands combining serotonin-like and arylpiperazine moieties” (Eur J Med Chem, 2014).
The source made the active and inactive calls. The calls are words filed in the database; no cut-off is given here.

What was measured:
[1] = target: T1, 5-hydroxytryptamine receptor 7 (Homo sapiens, UniProt P34969); assay: Displacement of [3H]5-HT from human 5-HT7 receptor expressed in HEK293 cells after 30 mins by microbeta counting analysis; assay type: cell-based
T1 sequence (P34969 whole entry): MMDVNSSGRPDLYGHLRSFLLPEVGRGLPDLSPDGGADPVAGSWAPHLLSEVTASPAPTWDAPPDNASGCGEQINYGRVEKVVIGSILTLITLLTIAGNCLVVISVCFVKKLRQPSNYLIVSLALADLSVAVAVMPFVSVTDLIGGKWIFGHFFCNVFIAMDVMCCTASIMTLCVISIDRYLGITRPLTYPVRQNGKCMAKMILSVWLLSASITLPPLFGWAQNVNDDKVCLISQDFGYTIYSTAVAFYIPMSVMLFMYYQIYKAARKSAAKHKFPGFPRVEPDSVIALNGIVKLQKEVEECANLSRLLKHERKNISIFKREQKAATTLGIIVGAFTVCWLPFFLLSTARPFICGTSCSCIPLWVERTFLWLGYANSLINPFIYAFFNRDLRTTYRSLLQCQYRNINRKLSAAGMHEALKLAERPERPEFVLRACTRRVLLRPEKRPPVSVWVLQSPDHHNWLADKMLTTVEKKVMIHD

[2] = target: T2, 5-hydroxytryptamine receptor 1A (Homo sapiens) (UniProt P08908); assay: Displacement of [3H]-8-OH-DPAT from human recombinant 5-HT1A receptor expressed in HEK293 cells at 1 uM by scintillation counting analysis relative to control; assay type: cell-based
T2 sequence (whole entry): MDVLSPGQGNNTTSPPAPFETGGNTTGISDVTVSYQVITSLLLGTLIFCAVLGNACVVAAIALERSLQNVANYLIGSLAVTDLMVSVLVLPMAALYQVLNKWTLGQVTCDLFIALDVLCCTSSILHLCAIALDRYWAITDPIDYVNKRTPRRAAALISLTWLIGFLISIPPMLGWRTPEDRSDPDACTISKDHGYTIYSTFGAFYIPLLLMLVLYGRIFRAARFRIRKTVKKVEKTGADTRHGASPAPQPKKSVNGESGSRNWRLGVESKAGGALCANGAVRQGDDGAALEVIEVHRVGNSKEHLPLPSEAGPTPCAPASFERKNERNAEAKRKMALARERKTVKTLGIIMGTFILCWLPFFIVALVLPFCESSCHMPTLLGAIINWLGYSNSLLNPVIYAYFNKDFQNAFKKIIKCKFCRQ

[3] = target: 5-hydroxytryptamine receptor 1B (Homo sapiens) (UniProt P28222); assay: Binding affinity to recombinant human 5-HT1B receptor expressed in CHO cells at 1 uM by radioligand displacement assay relative to control; assay type: cell-based
5-hydroxytryptamine receptor 1B (Homo sapiens), sequence (P28222 whole entry): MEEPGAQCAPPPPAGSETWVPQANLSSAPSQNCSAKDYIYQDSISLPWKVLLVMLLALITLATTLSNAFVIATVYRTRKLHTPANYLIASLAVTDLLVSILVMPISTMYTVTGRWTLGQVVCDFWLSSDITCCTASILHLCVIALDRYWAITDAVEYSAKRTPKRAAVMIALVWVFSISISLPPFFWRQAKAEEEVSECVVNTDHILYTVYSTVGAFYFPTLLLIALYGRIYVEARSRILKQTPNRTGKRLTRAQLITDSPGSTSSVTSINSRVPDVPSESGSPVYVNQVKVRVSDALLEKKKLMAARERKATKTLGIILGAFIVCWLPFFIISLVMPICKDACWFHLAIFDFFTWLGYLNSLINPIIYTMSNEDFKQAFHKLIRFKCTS

[4] = target: 5-hydroxytryptamine receptor 1D (Rattus norvegicus) (UniProt P28565); assay: Binding affinity to rat recombinant 5-HT1D receptor expressed in CHO cells at 1 uM by radioligand displacement assay relative to control; assay type: cell-based
5-hydroxytryptamine receptor 1D (Rattus norvegicus), sequence (P28565 whole entry): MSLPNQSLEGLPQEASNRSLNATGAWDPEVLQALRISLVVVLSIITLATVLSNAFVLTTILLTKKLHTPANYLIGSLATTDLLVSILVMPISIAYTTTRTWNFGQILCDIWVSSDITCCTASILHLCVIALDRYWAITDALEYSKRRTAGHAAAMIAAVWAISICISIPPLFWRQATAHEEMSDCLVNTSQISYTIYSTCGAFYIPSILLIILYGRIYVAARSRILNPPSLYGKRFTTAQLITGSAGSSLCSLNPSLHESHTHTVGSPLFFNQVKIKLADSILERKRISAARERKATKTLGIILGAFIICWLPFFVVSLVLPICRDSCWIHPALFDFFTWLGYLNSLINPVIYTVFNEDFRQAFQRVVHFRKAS

[5] = target: 5-hydroxytryptamine receptor 2A (Homo sapiens) (UniProt P28223); assay: Binding affinity to human recombinant 5-HT2A receptor expressed in HEK293 cells at 1 uM by radioligand displacement assay relative to control; assay type: cell-based
5-hydroxytryptamine receptor 2A (Homo sapiens), sequence (P28223 whole entry): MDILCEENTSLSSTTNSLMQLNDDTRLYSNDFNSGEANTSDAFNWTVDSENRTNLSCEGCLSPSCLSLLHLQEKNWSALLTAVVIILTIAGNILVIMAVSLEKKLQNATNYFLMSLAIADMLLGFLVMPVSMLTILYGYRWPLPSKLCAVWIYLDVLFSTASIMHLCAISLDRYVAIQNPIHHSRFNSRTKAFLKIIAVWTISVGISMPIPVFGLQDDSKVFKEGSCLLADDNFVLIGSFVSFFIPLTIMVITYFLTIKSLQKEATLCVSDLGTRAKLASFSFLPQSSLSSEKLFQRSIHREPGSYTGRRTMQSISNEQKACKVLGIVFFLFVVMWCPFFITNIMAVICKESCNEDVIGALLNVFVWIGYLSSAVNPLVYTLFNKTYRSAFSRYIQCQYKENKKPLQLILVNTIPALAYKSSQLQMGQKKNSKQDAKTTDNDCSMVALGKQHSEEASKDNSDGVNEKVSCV

[6] = target: 5-hydroxytryptamine receptor 2B (Homo sapiens) (UniProt P41595); assay: Binding affinity to human recombinant 5-HT2B receptor expressed in CHO cells at 1 uM by radioligand displacement assay relative to control; assay type: cell-based
5-hydroxytryptamine receptor 2B (Homo sapiens), sequence (P41595 whole entry): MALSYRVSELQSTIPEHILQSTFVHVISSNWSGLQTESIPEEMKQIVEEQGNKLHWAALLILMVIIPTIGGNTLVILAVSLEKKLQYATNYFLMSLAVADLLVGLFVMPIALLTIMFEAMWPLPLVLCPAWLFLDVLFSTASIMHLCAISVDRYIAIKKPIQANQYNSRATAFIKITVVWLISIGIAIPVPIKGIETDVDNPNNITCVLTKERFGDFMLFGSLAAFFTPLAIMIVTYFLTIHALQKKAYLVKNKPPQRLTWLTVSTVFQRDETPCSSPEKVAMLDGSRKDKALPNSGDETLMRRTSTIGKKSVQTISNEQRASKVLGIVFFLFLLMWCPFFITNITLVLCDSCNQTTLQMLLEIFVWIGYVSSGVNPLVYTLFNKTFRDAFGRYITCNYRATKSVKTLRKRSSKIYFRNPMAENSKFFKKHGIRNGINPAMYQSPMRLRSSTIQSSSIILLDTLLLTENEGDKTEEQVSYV

[7] = target: T3, 5-hydroxytryptamine receptor 2C (Homo sapiens) (UniProt P28335); assay: Binding affinity to human recombinant 5-HT2C receptor expressed in HEK293 cells at 1 uM after 30 mins by radioligand displacement assay relative to control; assay type: cell-based
T3 sequence (whole entry): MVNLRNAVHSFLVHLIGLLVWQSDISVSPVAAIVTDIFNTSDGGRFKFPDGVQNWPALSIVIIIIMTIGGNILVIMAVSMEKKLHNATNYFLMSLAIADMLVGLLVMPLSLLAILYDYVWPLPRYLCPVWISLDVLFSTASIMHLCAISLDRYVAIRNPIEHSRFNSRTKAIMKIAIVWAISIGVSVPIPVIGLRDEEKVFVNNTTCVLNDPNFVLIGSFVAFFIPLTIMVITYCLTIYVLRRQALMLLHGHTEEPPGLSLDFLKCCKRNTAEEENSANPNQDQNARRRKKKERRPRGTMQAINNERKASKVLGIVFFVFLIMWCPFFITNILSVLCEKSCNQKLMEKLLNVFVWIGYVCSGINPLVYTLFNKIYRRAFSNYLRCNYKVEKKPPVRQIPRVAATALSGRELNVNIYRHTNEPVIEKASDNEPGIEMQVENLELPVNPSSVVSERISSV

[8] = target: T4, 5-hydroxytryptamine receptor 3A (Homo sapiens) (UniProt P46098); assay: Binding affinity to human 5-HT3 receptor at 1 uM by radioligand displacement assay relative to control
T4 sequence (whole entry): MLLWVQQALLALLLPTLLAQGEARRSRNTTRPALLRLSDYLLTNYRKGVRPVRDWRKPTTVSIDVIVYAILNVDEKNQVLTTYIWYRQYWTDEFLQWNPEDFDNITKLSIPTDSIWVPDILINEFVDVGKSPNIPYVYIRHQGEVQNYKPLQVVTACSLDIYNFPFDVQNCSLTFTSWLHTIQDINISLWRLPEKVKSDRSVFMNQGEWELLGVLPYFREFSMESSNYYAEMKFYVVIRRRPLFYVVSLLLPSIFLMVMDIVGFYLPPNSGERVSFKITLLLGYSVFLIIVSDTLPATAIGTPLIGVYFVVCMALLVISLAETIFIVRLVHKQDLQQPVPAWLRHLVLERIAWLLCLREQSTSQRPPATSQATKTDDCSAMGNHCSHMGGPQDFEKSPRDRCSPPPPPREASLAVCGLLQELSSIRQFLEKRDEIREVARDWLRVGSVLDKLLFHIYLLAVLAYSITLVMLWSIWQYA

[9] = target: 5-hydroxytryptamine receptor 4 (Homo sapiens) (UniProt Q13639); assay: Binding affinity to human recombinant 5-HT4E receptor expressed in CHO cells at 1 uM after 30 mins by radioligand displacement assay relative to control; assay type: cell-based
5-hydroxytryptamine receptor 4 (Homo sapiens), sequence (Q13639 whole entry): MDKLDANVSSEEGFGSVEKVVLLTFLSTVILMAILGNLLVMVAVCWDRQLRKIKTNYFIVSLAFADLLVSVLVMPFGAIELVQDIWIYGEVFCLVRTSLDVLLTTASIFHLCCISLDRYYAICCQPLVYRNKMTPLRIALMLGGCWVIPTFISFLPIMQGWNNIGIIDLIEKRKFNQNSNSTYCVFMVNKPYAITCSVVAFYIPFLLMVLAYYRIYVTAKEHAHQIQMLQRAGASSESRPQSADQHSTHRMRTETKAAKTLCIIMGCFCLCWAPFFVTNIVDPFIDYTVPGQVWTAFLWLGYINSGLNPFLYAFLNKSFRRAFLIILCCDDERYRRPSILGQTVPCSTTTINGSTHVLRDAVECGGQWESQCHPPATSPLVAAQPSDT

[10] = target: 5-hydroxytryptamine receptor 5A (Homo sapiens) (UniProt P47898); assay: Displacement of [3H]LSD from human recombinant 5-HT5A receptor expressed in HEK293 cells at 1 uM after 120 mins by scintillation counting analysis relative to control; assay type: cell-based
5-hydroxytryptamine receptor 5A (Homo sapiens), sequence (P47898 whole entry): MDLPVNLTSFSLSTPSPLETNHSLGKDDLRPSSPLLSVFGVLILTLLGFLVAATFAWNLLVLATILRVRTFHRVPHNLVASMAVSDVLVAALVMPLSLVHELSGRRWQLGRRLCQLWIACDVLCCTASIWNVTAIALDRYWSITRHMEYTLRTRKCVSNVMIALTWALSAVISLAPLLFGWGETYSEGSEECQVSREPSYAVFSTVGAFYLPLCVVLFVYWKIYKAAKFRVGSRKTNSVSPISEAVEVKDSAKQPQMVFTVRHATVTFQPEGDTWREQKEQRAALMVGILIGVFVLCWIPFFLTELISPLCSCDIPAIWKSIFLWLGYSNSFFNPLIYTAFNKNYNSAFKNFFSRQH

[11] = target: 5-hydroxytryptamine receptor 6 (Homo sapiens) (UniProt P50406); assay: Binding affinity to human recombinant 5-HT6 receptor expressed in CHO cells at 1 uM after 30 mins by radioligand displacement assay relative to control; assay type: cell-based
5-hydroxytryptamine receptor 6 (Homo sapiens), sequence (P50406 whole entry): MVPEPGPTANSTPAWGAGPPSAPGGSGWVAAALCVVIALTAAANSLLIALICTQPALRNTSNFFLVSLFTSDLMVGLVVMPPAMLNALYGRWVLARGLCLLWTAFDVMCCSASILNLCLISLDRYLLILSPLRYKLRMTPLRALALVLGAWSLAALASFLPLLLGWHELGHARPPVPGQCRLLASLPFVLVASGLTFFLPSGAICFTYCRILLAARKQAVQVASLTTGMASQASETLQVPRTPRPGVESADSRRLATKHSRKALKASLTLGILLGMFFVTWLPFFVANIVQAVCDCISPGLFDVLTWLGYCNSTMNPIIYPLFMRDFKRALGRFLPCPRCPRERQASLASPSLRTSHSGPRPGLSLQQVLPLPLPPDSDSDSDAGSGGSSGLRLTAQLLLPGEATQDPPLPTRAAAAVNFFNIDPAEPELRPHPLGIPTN

[12] = target: T1, 5-hydroxytryptamine receptor 7; assay: Binding affinity to human recombinant 5-HT7 receptor expressed in CHO cells after 30 mins by radioligand displacement assay; assay type: cell-based
Summary of the method: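 Membranes from receptor-expressing cells harvested at 80% confluence, homogenised and pelleted at 48,000 × g for 90 min, then protein-quantified by Bradford. Competition with 5 nmol/L [3H]5-HT and test compound for 30 min at 25 °C in 50 mM Tris-HCl pH 7.4 containing pargyline, 4 mmol/L CaCl2 and 0.05% ascorbic acid. Non-specific binding measured with excess cold 5-HT; bound radioligand separated by filtration. Ki derived from IC50 by Cheng-Prusoff; mean of four determinations in duplicate.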

[13] = target: T1, 5-hydroxytryptamine receptor 7; assay: Displacement of [3H]5-HT from human 5-HT7 receptor expressed in HEK293 cells at 10^-7 mol/L after 30 mins by microbeta counting analysis; assay type: cell-based
[14] = target: T1, 5-hydroxytryptamine receptor 7; assay: Antagonist activity at human 5-HT7 receptor expressed in CHO cells assessed as inhibition of 5-HT-stimulated cAMP accumulation by Cheng-Prusoff method; assay type: functional, cell-based
[15] = target: T1, 5-hydroxytryptamine receptor 7; assay: Agonist activity at human 5-HT7 receptor expressed in CHO cells assessed as stimulation of cAMP accumulation up to 10^-5 M; assay type: functional, cell-based
[16] = target: T1, 5-hydroxytryptamine receptor 7; assay: Antagonist activity at human 5-HT7 receptor expressed in CHO cells assessed as inhibition of 5-HT-stimulated cAMP accumulation; assay type: functional, cell-based
[17] = target: T1, 5-hydroxytryptamine receptor 7; assay: Antagonist activity at human 5-HT7 receptor expressed in CHO cells assessed as residual 5-HT-stimulated cAMP accumulation at 1 uM relative to control
[18] = target: T1, 5-hydroxytryptamine receptor 7; assay: Displacement of [3H]5-HT from human 5-HT7 receptor expressed in HEK293 cells at 10^-5 mol/L after 30 mins by microbeta counting analysis; assay type: cell-based
Summary of the method: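 Membranes incubated 30 min at 25 °C with 5 nmol/L [3H]5-HT in 50 mM Tris-HCl pH 7.4 containing pargyline, CaCl2 and ascorbic acid, with the test compound at a single fixed concentration. Non-specific binding with 100 µM cold 5-HT; separation by filtration; result reported as % displacement.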

Question: `Oc1ccc2[nH]cc(CCN3CCN(c4ccccc4)CC3)c2c1` was tested. Which Ki [1] did it give?
Answer: 63.1 nM

Question: What about the inhibition [2] of the same molecule?
Answer: 95%

Question: And the inhibition [3]?
Answer: 11%

Question: What about the inhibition [4] of the same molecule?
Answer: 60%

Question: And the inhibition [5]?
Answer: 97%

Question: And the inhibition [6]?
Answer: 98%

Question: And the inhibition [7]?
Answer: 66%

Question: And the inhibition [8]?
Answer: 1%

Question: What about the inhibition [9] of the same molecule?
Answer: 17%

Question: And the inhibition [10]?
Answer: 56%

Question: And the inhibition [11]?
Answer: 18%

Question: What about the Ki [12] of the same molecule?
Answer: 63.1 nM

Question: What does the source list for `CN(C(=O)CCCCCN1CCN(c2cccc3ccccc23)CC1)c1cccc(O)c1`?
Answer: Ki [1]: 8.1 nM; inhibition [2]: 99%; inhibition [3]: 69%; inhibition [4]: 100%; inhibition [5]: 99%; inhibition [6]: 101%; inhibition [7]: 98%; inhibition [8]: 6%; inhibition [9]: 16%; inhibition [10]: 70%; inhibition [11]: 71%; Ki [12]: 8.1 nM

Question: For `Oc1ccc2[nH]cc(CCN3CCN(C4CCCC4)CC3)c2c1`, which inhibition [13] is on record?
Answer: 1%

Question: How did the Ki [1] turn out when `Oc1ccc2[nH]cc(CCN3CCN(c4cccc5ccccc45)CC3)c2c1` was run?
Answer: 11.6 nM

Question: And the inhibition [2]?
Answer: 100%

Question: What about the inhibition [3] of the same molecule?
Answer: 74%

Question: What about the inhibition [4] of the same molecule?
Answer: 99%

Question: And the inhibition [5]?
Answer: 100%

Question: What about the inhibition [6] of the same molecule?
Answer: 98%

Question: What about the inhibition [7] of the same molecule?
Answer: 98%

Question: What about the inhibition [8] of the same molecule?
Answer: 15%

Question: What about the inhibition [9] of the same molecule?
Answer: 7%

Question: And the inhibition [10]?
Answer: 94%

Question: And the inhibition [11]?
Answer: 76%

Question: What about the Ki [12] of the same molecule?
Answer: 11.6 nM

Question: Which Kb [14] does the source give for `CN1C[C@@H](NS(=O)(=O)N(C)C)C[C@@H]2c3cccc4c3c(cn4C)C[C@H]21` here?
Answer: 16 nM

Question: With `CN(CCCCN1CCN(c2ccccc2)CC1)c1cccc(O)c1` as the molecule, how does the Ki [1] read?
Answer: 30 nM

Question: What about the Activity [15] of the same molecule?
Answer: inactive

Question: What about the IC50 [16] of the same molecule?
Answer: 540 nM

Question: What about the Kb [14] of the same molecule?
Answer: 57 nM

Question: And the % serotonin response [17]?
Answer: 39%

Question: Which inhibition [13] does the source give for `CCCCN1CCN(CCc2c[nH]c3ccc(O)cc23)CC1` here?
Answer: -9%

Question: For `CN(CCCN1CCN(c2ccccc2)CC1)c1cccc(O)c1`, which Ki [1] is on record?
Answer: 20 nM

Question: What about the inhibition [2] of the same molecule?
Answer: 101%

Question: What about the inhibition [3] of the same molecule?
Answer: 9%

Question: And the inhibition [4]?
Answer: 18%

Question: And the inhibition [5]?
Answer: 79%

Question: And the inhibition [6]?
Answer: 75%

Question: What about the inhibition [7] of the same molecule?
Answer: 42%

Question: What about the inhibition [8] of the same molecule?
Answer: 5%

Question: What about the inhibition [9] of the same molecule?
Answer: -5%

Question: What about the inhibition [10] of the same molecule?
Answer: 49%

Question: What about the inhibition [11] of the same molecule?
Answer: 21%

Question: And the Ki [12]?
Answer: 20 nM

Question: And the % serotonin response [17]?
Answer: 49%

Question: How did the inhibition [18] turn out when `Oc1ccc2[nH]cc(CCN3CCN(c4ccc(-c5ccccc5)cc4)CC3)c2c1` was run?
Answer: 32%

Question: And the inhibition [13]?
Answer: 10%
